From PubChem BioAssay
Hits are enriched below; roughly 1.9% of the tested compounds scored in any of these assays.
Tb hexokinase = Trypanosoma brucei hexokinase 1 inhibitors, primary screen, biochemical, G6PDH-coupled NADH absorbance, MLSCN library. hexokinase 1 [Trypanosoma brucei]. recombinant TbHK1, G6PDH-coupled NADH A340. inhibition, % at 10 µM. 220,000 tested, 0.11% active;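 active means inhibition of 50% or more in the single-dose primary screen; inactive means inhibition below 50%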
RanGTP-Imp inh = inhibitors of RanGTP-importin-beta interaction, primary screen, biochemical, FRET, CFP-Ran, YFP-importin-beta, homogeneous. cell-free CFP-Ran/YFP-importin-beta FRET ratio. 300,000 tested, 1.1% active. inhibition, % (test concentration not listed);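 active means more than half of the replicate wells show a fall in the fluorescence ratio signal beyond about 16%, limit read from the data, passing the limit was not always enough; inconclusive means exactly half of the replicate wells pass the set limit; inactive means fewer than half of replicates pass the limit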;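 further: 0% = DMSO wells and 100% = Ran loaded with GDP instead of GTP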
Runt-SMMHC FRET = inhibitors of RUNX1 Runt–CBFb-SMMHC binding, primary screen, biochemical, FRET, Cerulean-Runt, Venus-CBFb-SMMHC, uHTS; Runt-related transcription factor 1 (Homo sapiens) + Core-binding factor subunit beta …; Cerulean-Runt/Venus-CBFb-SMMHC FRET ratio 530/480, 1 h; inhibition, % at 20 µM; 220,000 tested, 0.74% active;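 active means mean inhibition across duplicate retests at 20 µM reaching about 50%, limit read from the data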;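 further: 0% = DMSO wells and 100% = wells with excess untagged CBFb-SMMHC; inhibitors lower the FRET ratio by blocking Runt binding to CBFb-SMMHC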
Target sequence (Q01196 whole entry, looked up): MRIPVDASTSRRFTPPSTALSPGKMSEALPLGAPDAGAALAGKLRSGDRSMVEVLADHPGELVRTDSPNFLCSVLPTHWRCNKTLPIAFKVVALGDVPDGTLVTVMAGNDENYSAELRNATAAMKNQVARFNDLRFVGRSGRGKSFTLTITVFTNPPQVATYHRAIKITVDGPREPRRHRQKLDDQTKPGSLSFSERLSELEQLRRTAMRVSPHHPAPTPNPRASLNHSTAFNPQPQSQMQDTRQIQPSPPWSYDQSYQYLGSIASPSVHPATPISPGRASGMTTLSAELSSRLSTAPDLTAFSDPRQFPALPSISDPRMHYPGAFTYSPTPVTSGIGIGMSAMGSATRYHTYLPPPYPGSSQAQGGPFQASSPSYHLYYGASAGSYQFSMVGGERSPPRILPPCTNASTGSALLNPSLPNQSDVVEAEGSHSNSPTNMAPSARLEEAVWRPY
Target sequence (Q13951 whole entry, looked up): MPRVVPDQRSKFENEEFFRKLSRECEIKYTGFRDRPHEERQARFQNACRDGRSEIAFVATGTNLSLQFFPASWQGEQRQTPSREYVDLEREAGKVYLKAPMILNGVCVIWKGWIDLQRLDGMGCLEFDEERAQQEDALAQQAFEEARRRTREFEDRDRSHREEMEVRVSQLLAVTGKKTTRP
Runt-CBFb FRET = inhibitors of RUNX1 Runt–CBFb binding, primary screen, biochemical, FRET, Cerulean-Runt, Venus-CBFb, uHTS. Runt-related transcription factor 1 (Homo sapiens) + Core-binding factor subunit beta …. Cerulean-Runt/Venus-CBFb FRET ratio 530/480, 1 h. inhibition, % at 20 µM. 220,000 tested, 0.46% active;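 active means inhibition over about 50% at 20 µM in the single-dose screen, limit read from the data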;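 further: 0% = DMSO wells and 100% = excess unlabeled CBFb competitor control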
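Buffer or medium: Tris pH 7.5 buffer with BSA. Assay system: Cerulean-labeled Runt domain protein. Amount: each fluorescent fusion protein 100 nM. Read-out basis: loss of energy transfer signal. Incubation: 1 h compound exposure, room temperature. Probe or stimulus: Venus-CBFb binding partner, 100 nM. Detection: FRET, excitation 422 nm, emission at 530 and 480 nm.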
Hck-Nef inh = inhibitors of Nef-activated human Hck kinase, primary screen, biochemical, Z-Lyte FRET, 384-well, Hck-YEEI | Recombinant Hck-YEEI plus Nef, Z-Lyte FRET kinase assay | Tyrosine-protein kinase HCK (Homo sapiens), P08631 | inhibition, % at 20 µM | 220,000 tested, 0.68% active;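 active means Hck-Nef kinase inhibition above about 50%, limit read from the data; inactive means inhibition below that limit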;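 further: 0% = DMSO with Hck plus Nef and 100% = Hck alone without Nef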
* = called active by the depositor; ? = inconclusive; . = no result given.

SMILES	Tb hexokinase	RanGTP-Imp inh	Runt-SMMHC FRET	Runt-CBFb FRET	Hck-Nef inh
Cc1cc(-c2nc3cccnc3s2)ccc1NS(=O)(=O)c1ccc2c(c1)OCCO2	-53	71*	119*	102*	71*
COc1cc(C2C=C(c3cccs3)Nc3ncnn32)cc(OC)c1OC (centres undefined)	-20	.	93*	20	5
CCc1nnc(NC(=O)c2sc3nc4c(cc3c2N)CCCCCC4)s1	-7	8	61*	30	45
COc1ccccc1NS(=O)(=O)c1ccc(Cl)c(NC(=O)c2sc3cc(Cl)ccc3c2Cl)c1	-13	2	-3	-1	-2
CC1(C)Oc2ccc(C(=O)NNC(=O)Nc3ccccc3)cc2NC1=O	.	-1	.	.	.
CC1CCCN(S(=O)(=O)c2ccc3[nH]c4c(c3c2)CCCC4)C1 (centres undefined)	.	2	.	.	.
COc1cccc2cc(C(=O)NCc3ccccn3)c(=O)oc12	-10	-3	-3	2	6
CSc1nc(SCC(N)=O)c2c3c(sc2n1)CN(C)CC3	-28	3	-4	-2	1
CCOC(=O)c1sc(N/N=C/c2cc(Br)c(O)c(OC)c2)nc1C	.	27*	.	.	.
COc1ccc(N2CCN(C(=O)c3cc4c(=O)n(Cc5ccccc5)ccc4nc3C)CC2)cc1	.	2	.	.	.
Cc1ccc(S(=O)(=O)NC(C(=O)Oc2ccc3c(C)c(Cl)c(=O)oc3c2)c2ccccc2)cc1 (centres undefined)	-17	72*	59*	64*	88*
CCOC(=O)c1cc2c(=O)n3ccccc3nc2n(Cc2ccccc2)c1=N	-5	188*	63*	18	28
CCOC(=O)/C(C#N)=C\c1ccc(CC)s1	-14	0	-7	-1	2
CC(C)(C)c1csc(NC(=O)c2cccnc2)n1	.	36*	.	.	.
COc1ccccc1NC(=O)c1ccc(NC(=O)COC(=O)CCC2CCCC2)cc1	-2	-1	2	-2	1
CCn1ncc(Br)c1C(=O)Nc1sc2c(c1C(N)=O)CCC2	1	47*	-3	4	2
Cc1ccc(-c2nc(NCCCO)c3ccccc3n2)cc1	.	8	.	.	.
O=C(N/N=C/c1sc(N2CCOCC2)nc1-c1ccccc1)c1ccccc1Cl	-1	30*	4	3	-2
COc1ccc2cc(CN(Cc3ccco3)C(=S)NCC3CCCO3)c(=O)[nH]c2c1 (centres undefined)	-23	1	.	.	16
COc1cc(-c2cc3nc4ccccc4n3c(N)c2C#N)cc(OC)c1OC	-33	25*	15	7	50
CCCCCCc1cc2cc(C(=O)NCc3ccccc3)c(=N)oc2cc1O	5	146*	75	40	11
O=C(Nc1ccccn1)C1CCN(C(=O)Nc2ccccc2)CC1	.	2	.	.	.
COc1ccc(CN(C)c2ncnc3sccc23)c(OC)c1OC	.	9	.	.	.
Cc1ccc2nc(N3CCN(C)CC3)c(C#N)cc2c1	-4	6	12	4	5
CCCS(=O)(=O)c1c(S(=O)(=O)CCC)c2cc(-c3ccncc3)ccn2c1C(=O)OC	-14	-2	109*	18	20
SMILES	Tb hexokinase	RanGTP-Imp inh	Runt-SMMHC FRET	Runt-CBFb FRET	Hck-Nef inh
N#Cc1c(N)n(CCc2ccc(F)cc2)c2nc3ccccc3nc12	-7	44*	77*	93*	9
O=C1NC(=S)N/C1=C/c1ccc2c(c1)OCO2	.	4	.	.	.
O=c1cc(N2CCCC2)[nH]c(=O)n1-c1ccc(Cl)cc1	5	59*	1	-88	4
c1ccc(-c2nccc3ccccc23)cc1	.	0	.	.	.
CCN(CC)c1ccc2cc(-c3nnc(-c4ccccc4)o3)c(=O)oc2c1	5	115*	83*	5	6
Cc1ccc(Cl)c(OCC(=O)NC2CCN(Cc3ccccc3)CC2)c1	.	5	.	.	.
O=C(Oc1ccc(C(=S)N2CCOCC2)cc1Br)c1cc(Cl)ccc1Cl	-3	1	-4	.	0
CCN(CC)S(=O)(=O)c1cc(NC(=O)Cn2ncc(Cl)c(Cl)c2=O)ccc1C	16	-2	-13	-2	74*
Cc1ccc(C)c(NC(=O)c2nnn(Cc3ccccc3)c2N)c1	1	168*	-32	0	0
CCOC(=O)N1CCc2c(sc3c2C(=O)NC(c2ccccc2)N3)C1 (centres undefined)	-7	7	13	11	5
COc1cccc(Cn2c(N)c(C#N)c3nc4ccccc4nc32)c1OC	-3	9	22	37	10
CCCCC[n+]1cccc2c3ccccc3ccc21	-8	1	11	-2	22
O=S(=O)(Nc1ccc(-c2nc3cccnc3s2)cc1)c1cccs1	-60	10	145*	91*	116*
COCCn1c(C)cc(C(=O)CSc2nc(C)cc(C)c2C#N)c1C	-9	8	58*	10	3
CCCN(C(=O)c1cn(C)c(=O)c2ccccc12)c1ccccc1C	.	1	.	.	.
Cc1cccn2c(=O)c3cc(C(=O)NCCc4ccccc4)c(=N)n(CC4CCCO4)c3nc12 (centres undefined)	.	181*	.	.	.
COc1ccc(-c2cc(C(F)F)n3ncc(C(=O)NCC4CCCO4)c3n2)cc1 (centres undefined)	-5	58*	62*	18	1
COc1cc(C(=O)OCC(=O)c2cc(C)n(CC3CCCO3)c2C)ccc1OCC(=O)N1CCOCC1 (centres undefined)	.	2	.	.	.
COc1cc(OC)c(C2CC(=O)N3CN(c4ccccc4C)CSC3=C2C#N)cc1OC (centres undefined)	-18	-64	67*	41	13
Cc1nn(-c2ccccc2)c2c1cc1c(=O)n(C)c(=O)nc-1n2-c1ccccc1F	-22	?	23	9	87*
c1ccc(-c2cn3nc4c(nc3n2)CCCC4)cc1	-14	83*	-4	2	9
COc1ccc(-c2c(C#N)c(N)nc3c2CCC3)cc1	-5	-6	97*	45	10
Cc1cc(C(F)(F)F)nc(SCC(=O)Nc2c(C)n(C)n(-c3ccccc3)c2=O)n1	.	-1	.	.	.
